Activity calls are given as the source filed them.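 The calls were made as follows: active = compounds that lower cell viability signal with a fitted half-maximal concentration within ten times the top tested dose; inconclusive = flat curve inhibiting 30 to 70%, or an unreliable fit; inactive = the rest.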

Test system in one experiment: not listed separately
Nature of the experiment: growth inhibition of MALME3 cells – cell-based, CellTiter-Glo, dry powder samples, orthogonal assay for MITF inhibitor project, dose response (AID 540339). Conditions: MALME3 melanoma viability, CellTiter-Glo luminescence, 24 h; at 35 µM (top of the series). The essentials: (§1)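 Assay system: MALME3 melanoma cells / Dosing: pinned compound dose series / Incubation: 24 h compound at 37 °C, then 5 min reagent, RT / Measured by: CellTiter-Glo luminescence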
As for `CC1CCCCC1NC(=O)/C(C#N)=C/C=C/c1ccccc1[N+](=O)[O-]` (stereo unspecified), the activity change, negative = inhibition is 2.17% (inactive).

For another experiment, the system named is MALME3 melanoma viability, CellTiter-Glo luminescence, 24 h. The experiment is described as above.
Conditions: not given
The essentials: as §1
As for `CC1CCN(CC(CS(=O)(=O)c2ccc([N+](=O)[O-])cc2)N2CCC(C)CC2)CC1` (stereo unspecified), the AC50 was 18.6 µM.
The same measure, in the same setting: the figure for `C=CCNC1=C(Cl)C(=O)c2ccccc2C1=O` is 8.93 µM; for `CCN1CCN(C2=C(NS(=O)(=O)c3ccc(Br)cc3)C(=O)c3ccccc3C2=O)CC1` it is 17.7 µM; for `Cc1[nH]c2ccccc2c1C(=O)CCl` it is 31.8 µM.
Turning to `N=c1n(CCN2CCCC2)c2ccccc2n1CC(O)c1ccc(Cl)c(Cl)c1` (stereo unspecified), the AC50 is 18.6 µM.
As for `O=c1c(Cl)c2oc3ccccc3nc-2c2ccccc12`, the AC50 was 18.2 µM.
As to `CN(C)CCCNC(=O)/C(=C\c1ccc(-c2ccc(Br)cc2)o1)NC(=O)c1ccccc1`, the AC50 is 17.4 µM.
Take `COc1ccc(S(=O)(=O)N(C(C)=O)c2ccc(OC(C)=O)c3ccccc23)cc1[N+](=O)[O-]`: the AC50 is 4.21 µM.
Consider `O=C(COc1ccccc1)N/N=C/c1ccc([N+](=O)[O-])o1`, for which the half-maximal activity concentration (AC50) is 19.1 µM.
For the molecule `Cc1ccc(C(=O)N/N=C/c2ccc([N+](=O)[O-])s2)cc1`, the AC50 is 14.8 µM.
Consider `CCN(CC)CCNC(=O)c1c(C)n(-c2ccccc2)c2cc(Br)c(OC)cc12`, for which the AC50 was 34.1 µM.
Take `O=C(CNc1cccc2ccccc12)N/N=C/c1ccc([N+](=O)[O-])o1`: the AC50 was 20 µM.
On to `CC(C)C(CCNC1CCN(C)CC1)c1ccc(Cl)cc1` (stereo unspecified), for which the AC50 is 4.04 µM.
`CCN1c2ccccc2NC2N=C(OC)C(c3ccccc3)C21` (stereo unspecified): the concentration at half-maximal activity (AC50) is 7.91 µM.
Take `Cc1ccc(C(C)C)c(OCc2nn(CC(=O)c3ccc(Cl)cc3)c3[n+]2CCCCC3)c1`: the AC50 was 23.1 µM.
In the case of `O=C(Nc1ccc(N2CCN(C(=O)c3ccccc3)CC2)cc1)c1ccc([N+](=O)[O-])o1`, the AC50 was 16.7 µM.
For the molecule `CC1=NNC(=O)/C1=C\c1cn(-c2ccccc2)nc1-c1ccc(F)cc1`, the AC50 is 36.5 µM.
On to `O=C(Cn1ncc(Cl)c(Cl)c1=O)N1CCc2ccccc21`, for which the AC50 was 5.07 µM.
As to `CC1(C)CC(NC(=O)c2ccc(Cl)c(S(=O)(=O)N(Cc3ccccc3)c3ccccc3)c2)CC(C)(C)N1`, the half-maximal activity concentration (AC50) is 17.4 µM.
As for `COc1cc(/C=N/NC(N)=O)c(Br)cc1OCC(=O)Nc1ccccc1C`, the AC50 was 32.8 µM.
Turning to `CC1CN(C(=O)CCC(=O)NCCCN2CCC(Cc3ccccc3)CC2)c2cc(Cl)ccc2O1` (stereo unspecified), the concentration at half-maximal activity (AC50) is 29.9 µM.
As to `CCN1CCCC1CNC(=O)c1ccc2c(c1)NC(=O)/C(=C\c1ccc(C)cc1)S2` (stereo unspecified), the concentration at half-maximal activity (AC50) was 20 µM.
Turning to `COc1cc2c(cc1OC)C(c1ccccc1)N(C(=O)CCl)CC2` (stereo unspecified), the AC50 is 18 µM.
Take `O=C(Nc1ccc(-c2nc3ncccc3o2)cc1)c1ccc([N+](=O)[O-])o1`: the half-maximal activity concentration (AC50) was 14.5 µM.
On the same count and under the same terms, with `Cc1nc2ccccc2n1/N=C/c1ccc([N+](=O)[O-])s1` the figure was 10.3 µM.

These data come from PubChem BioAssay AID540339 (Broad Institute, 2011).
